Legend:
Format in all cases: functional
Details in all cases: read-out: GI
[1] = tested on: NB-4; assay: Antiproliferative activity against human NB4 cells assessed as cell growth inhibition at 10 uM incubated for 48 hrs by CCK8 assay relative to control
How it was run: (§1)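 Single-concentration screen of six cancer cell lines. Cells were exposed to 10 μM compound and growth was measured by CCK-8 assay. Results are reported as inhibition rate at 10 μM.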

[2] = tested on: MOLM-13; assay: Antiproliferative activity against human MOLM-13 cells assessed as cell growth inhibition at 10 uM incubated for 48 hrs by CCK8 assay relative to control; how it was run: as §1
[3] = tested on: JeKo-1; assay: Antiproliferative activity against human JeKo-1 cells assessed as cell growth inhibition at 10 uM incubated for 48 hrs by CCK8 assay relative to control; how it was run: as §1
[4] = tested on: A549; assay: Antiproliferative activity against human A549 cells assessed as cell growth inhibition at 10 uM incubated for 48 hrs by CCK8 assay relative to control; how it was run: as §1
[5] = tested on: HeLa; assay: Antiproliferative activity against human HeLa cells assessed as cell growth inhibition at 10 uM incubated for 48 hrs by CCK8 assay relative to control; how it was run: as §1
[6] = tested on: U-251; assay: Antiproliferative activity against human U-251 cells assessed as cell growth inhibition at 10 uM incubated for 48 hrs by CCK8 assay relative to control; how it was run: as §1

| Compound | inhibition of growth at 10 µM [1] | inhibition of growth at 10 µM [2] | inhibition of growth at 10 µM [3] | inhibition of growth at 10 µM [4] | inhibition of growth at 10 µM [5] | inhibition of growth at 10 µM [6] |
| --- | --- | --- | --- | --- | --- | --- |
| COc1ccc2c(c1OC)C(=O)O[C@@H]2[C@H]1c2c(c(CC3CCN(C(=O)OC(C)(C)C)C3)c3c(c2OC)OCO3)CCN1C(=O)OC(C)(C)C (some centres undefined) | 23.2% | 52.5% | 7.92% | < 5% | < 5% | < 5% |
| COc1ccc2c(c1OC)C(=O)O[C@@H]2[C@H]1c2c(c(CC[Si](C)(C)C)c3c(c2OC)OCO3)CCN1C(=O)OC(C)(C)C | 21.9% | 46.9% | < 5% | < 5% | < 5% | < 5% |
| COc1ccc2c(c1OC)C(=O)O[C@@H]2[C@H]1c2c(c(CC3CC3)c3c(c2OC)OCO3)CCN1C(=O)OC(C)(C)C | 8.2% | 43.6% | < 5% | < 5% | < 5% | < 5% |
| COc1ccc2c(c1OC)C(=O)O[C@@H]2[C@H]1c2c(c(C3CCN(C(=O)OC(C)(C)C)CC3)c3c(c2OC)OCO3)CCN1C(=O)OC(C)(C)C | 21.2% | 62.9% | 22.3% | 14.7% | 17.5% | < 5% |
| COc1ccc2c(c1OC)C(=O)O[C@@H]2[C@H]1c2c(c(C3CCN(C(=O)OC(C)(C)C)C3)c3c(c2OC)OCO3)CCN1C(=O)OC(C)(C)C (some centres undefined) | 22.1% | 54.8% | 14.9% | 17.7% | < 5% | < 5% |
| CCCCc1c2c(c(OC)c3c1OCO3)[C@H]([C@H]1OC(=O)c3c1ccc(OC)c3OC)N(C(=O)OC(C)(C)C)CC2 | 10% | 48.6% | 11.4% | < 5% | < 5% | < 5% |
| COc1ccc2c(c1OC)C(=O)O[C@@H]2[C@H]1c2c(c(C3COC3)c3c(c2OC)OCO3)CCN1C(=O)OC(C)(C)C | 9.21% | 11.7% | 13.3% | < 5% | 14.9% | 12.3% |
| COc1ccc2c(c1OC)C(=O)O[C@@H]2[C@H]1c2c(c(C3CC4CCC3C4)c3c(c2OC)OCO3)CCN1C(=O)OC(C)(C)C (some centres undefined) | 15% | 48.6% | < 5% | < 5% | < 5% | < 5% |
| COc1ccc2c(c1OC)C(=O)O[C@@H]2[C@H]1c2c(c(CC3CCC3)c3c(c2OC)OCO3)CCN1C(=O)OC(C)(C)C | 8.8% | 53.1% | 6.67% | < 5% | < 5% | < 5% |
